Source: article PMC3319382 (Bioorganic & medicinal chemistry, 2011)
Entries after “also recorded” stand apart in the source; their conditions may differ.

Legend:
yeast Rce1p [1] = target: T1, yeast Rce1p (Saccharomyces cerevisiae, UniProt Q03530); details: ref [12], [13]; cited from earlier work
T1 sequence (Q03530 1-315): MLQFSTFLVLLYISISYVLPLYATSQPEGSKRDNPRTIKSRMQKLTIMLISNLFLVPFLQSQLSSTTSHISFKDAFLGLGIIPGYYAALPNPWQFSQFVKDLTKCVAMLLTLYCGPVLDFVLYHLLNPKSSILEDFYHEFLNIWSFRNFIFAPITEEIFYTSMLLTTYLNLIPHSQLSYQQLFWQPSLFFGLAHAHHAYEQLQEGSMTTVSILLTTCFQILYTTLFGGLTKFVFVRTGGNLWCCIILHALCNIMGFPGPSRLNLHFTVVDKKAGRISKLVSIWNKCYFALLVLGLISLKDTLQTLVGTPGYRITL

yeast Rce1p [2] = target: T1, yeast Rce1p; assay: fluorescence-based CAAX proteolysis kinetic assay; format: biochemical
In short: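 Enzyme source was carbonate-washed membranes from S. cerevisiae overexpressing yeast Rce1p as sole CAAX protease, diluted in 100 mM Hepes pH 7.5, 5 mM MgCl2 and preincubated 10 min at 30 °C. The final mix held 0.25 mg/mL membrane protein and a 10-point substrate series (0–45 or 0–50 μM) in triplicate wells. Read at 340/420 nm every 30–60 s for 1 h at 30 °C. Product was quantified against trypsin-cleaved standard curves.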

[3] = target: Ras Converting Enzyme 1 (Rce1p), HA-epitope tagged, yeast (S. cerevisiae) (UniProt Q03530); assay: cross-linking

For `c1cnc2c(c1)ccc1cccnc12` [1,10-phenanthroline], the “inhibition of yeast Rce1p” value (yeast Rce1p [1]) is listed as “inhibited”.

For `[Zn]` [zinc], the “inhibition of yeast Rce1p” value (yeast Rce1p [1]) is listed as “inhibited”.

In the case of Abz-KSKTKC(C10BP)K(Dnp)IM [Peptide 6], the “h (Hill coefficient)” value (yeast Rce1p [2]; Rce1p-enriched membranes 0.25 mg/mL, pH 7.5, 30 °C, Hill Equation fit, n=5) was 1.8, the Vmax/KM (yeast Rce1p [2]; Rce1p-enriched membranes 0.25 mg/mL, pH 7.5, 30 °C, n=5) was 8.9×10^−5 L/min/mg protein and the “efficiency (Vmax/KM) of Rce1p processing, fold lower than 2” value (yeast Rce1p [2]; compared with 2) was 10 -fold. The “maximal processing rate (Vmax), fold less than 2” value (yeast Rce1p [2]; compared with 2) was “approximately 7 -fold”, the “efficiency (Vmax/KM) of Rce1p processing compared with 4” value (yeast Rce1p [2]; compared with 4) was “approximately double that of 4; also recorded: increased approximately two-fold” and the “maximal processing rate (Vmax), fold greater than 4” value (yeast Rce1p [2]; compared with 4) was 9 -fold. For the same molecule, the “Rce1p substrate” value (yeast Rce1p [2]; fluorescence-based kinetic evaluation) was “could serve as a substrate for Rce1p” and the “binding affinity, fold less than that of 4” value (yeast Rce1p [2]; from KM, compared with 4) was 4 -fold.

With “Peptide 2, Abz-KSKTKC(farnesyl)K(Dnp)IM, internally quenched fluorogenic farnesylated substrate based on the K-Ras4b C-terminal sequence” the percent labeling of Rce1p by 14 (15 μM) left with 50 μM 2 [3] was 84% and the percent labeling of Rce1p by 14 (15 μM) left with 100 μM 2 [3] was 7%.

In the case of “Peptide 9, Biotin-K(Dde)KSKTKC(C10BP)K(Dnp)IM”, the fold labeling efficiency against probe 8 (fold less than 8) [3] was 4.
